Reference: the array DNA melting data of Ke et al. (doi:10.1101/2024.01.08.574731)

Assays:
[1] = folding enthalpy; higher = less favourable; fluorescence melt of hairpins on a sequencing array, two-state fit; details: sodium 0.088 M
Method in brief: (§1)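 In 50 mM Na-HEPES pH 8.0 containing 25 mM NaCl, hairpins from the library on a sequenced MiSeq flow cell were imaged for Cy3 fluorescence at 2.5 °C steps up to 60 °C, with Cy3 and quencher oligos annealed. After normalisation to pre-quench Cy3 and to control constructs, two-state fits with bootstrapping gave melting temperature and folding enthalpy. Four replicates were combined by inverse-variance weighting, and fitted temperatures were shifted up by 9.35 °C to match UV melts.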

[2] = melting temperature; fluorescence melt of hairpins on a sequencing array, two-state fit, raised by 9.35 °C to match UV melts; details: sodium 0.088 M
Method in brief: as §1

Row | Sequence | folding enthalpy [1] [kcal/mol] | Tm [2] [°C]
1 | GGTACCGAAAGGTTTACC ((((((....)))..))) | -13.8 | 37.1
2 | GGTACCGGAAACAGTACC (((((.(....).))))) | -31.1 | 39.9
3 | GGTACCGGAAACGGTGCC ((.((((....)))).)) | -38.3 | 60.6
4 | GGTACGCGAAAGCGACC (((.(((....)))))) | -14.9 | 54.8
5 | GGTACGGGAAACCACACC (((..((....))..))) | -16.2 | 33
6 | GGTACGGGAAACCGTGCC ((.((((....)))).)) | -40.9 | 59.7
7 | GGTACGGGAAACCGTGTC (..((((....))))..) | -14.1 | 35.3
8 | GGTACTCGAAAGAGCACC (((.(((....))).))) | -34.8 | 50.5
9 | GGTACTCGAAAGAGGACC (((.(((....))).))) | -42.7 | 61.5
10 | GGTACTGAAAAGTACC ((((((....)))))) | -39.5 | 57.4
11 | GGTAGAACGAAAGTTACC (((..(((....)))))) | -17 | 35
12 | GGTAGAGGAAACCCTACC (((((.(....).))))) | -33.4 | 38.2
13 | GGTAGAGGAAACTCTATC (.(((((....))))).) | -26.9 | 37.1
14 | GGTAGAGGAAACTTTACC ((((.((....)).)))) | -24.9 | 34
15 | GGTAGCCGAAAGGCGACC (((.(((....))).))) | -24.5 | 66.9
16 | GGTAGCGAAAGCTAACC ((((((....))).))) | -18.7 | 53.8
17 | GGTAGCGAAAGCTGTACC ((((((....)))..))) | -19.9 | 40.7
18 | GGTAGCGAAAGCTTGACC ((((((....)))..))) | -13.9 | 35.7
19 | GGTAGGAAACTACC (((((....))))) | -26.5 | 48.2
20 | GGTAGGCGAAAGCCGACC (((.(((....))).))) | -18.6 | 65.4
21 | GGTAGGGGAAACCCTATC (.(((((....))))).) | -24.4 | 44.3
22 | GGTAGGGGAAACCTTGCC ((.(.((....)).).)) | -20.2 | 34.7
23 | GGTAGGGGAAACTCTGCC ((.((.(....).)).)) | -22.9 | 35.1

Row | Sequence | folding enthalpy [1] [kcal/mol] | Tm [2] [°C]
24 | GGTAGTCGAAAGACAACC (((.(((....))).))) | -25.2 | 51.3
25 | GGTAGTGGAAACACTGTC (..((((....))))..) | -20.9 | 29.2
26 | GGTAGTGGAAACATTACC ((((.((....)).)))) | -34.3 | 41.6
27 | GGTATCCGAAAGGAAACC (((.(((....))).))) | -31.9 | 48.8
28 | GGTATCGAAAGATCCACC ((((((....)))..))) | -14.7 | 31.8
29 | GGTATCGAAAGATGAACC ((((((....)))..))) | -15.4 | 27.9
30 | GGTATCGAAAGATGCACC ((((((....)))..))) | -16.1 | 33.9
31 | GGTATCGAAAGATGGACC ((((((....)))..))) | -15.2 | 28.9
32 | GGTATGCGAAAGCAACC (((.(((....)))))) | -14.5 | 47.7
33 | GGTATGGGAAACCACACC (((.(((....))).))) | -27 | 38.6
34 | GGTATGGGAAACCATATC (.(((((....))))).) | -24.1 | 39.7
35 | GGTATGGGAAACCATGTC (..((((....))))..) | -13.5 | 27.4
36 | GGTATTGAAAAATACC ((((((....)))))) | -38.8 | 49
37 | GGTATTGGAAACAATACC (((((((....))))))) | -43.7 | 56.9
38 | GGTATTGGAAACAATATC (.(((((....))))).) | -24.9 | 37.1
39 | GGTCAAGCGAAAGCTACC (((..(((....)))))) | -17.8 | 34.8
40 | GGTCAAGGAAACCTGACC (((((.(....).))))) | -30.5 | 46.5
41 | GGTCACCGAAAGGTAACC (((.(((....))).))) | -27.5 | 48.4
42 | GGTCACGAAAGTGAGACC ((((((....)))..))) | -15.7 | 45.8
43 | GGTCACGAAAGTGGTACC ((((((....)))..))) | -14.3 | 42.7
44 | GGTCACGAAAGTGTCACC ((((((....)))..))) | -13.3 | 37.9
45 | GGTCACGAAAGTGTGACC ((((((....)))..))) | -33.8 | 56.3
46 | GGTCACGGAAACGTGGCC ((.((((....)))).)) | -37.2 | 64.9

Row | Sequence | folding enthalpy [1] [kcal/mol] | Tm [2] [°C]
47 | GGTCAGACGAAAGTCACC (((..(((....)))))) | -14.6 | 30.5
48 | GGTCAGCGAAAGCTTACC (((.(((....))).))) | -31.8 | 48.9
49 | GGTCAGGGAAACTTGGCC ((.((.(....).)).)) | -26.1 | 38.2
50 | GGTCATCGAAAGATACC (((.(((....)))))) | -24.2 | 38.4
51 | GGTCATGGAAACACGACC ((((.((....)).)))) | -37.1 | 43
52 | GGTCATGGAAACATGGTC (..((((....))))..) | -17.6 | 32.7
53 | GGTCCAGAAATGGACC ((((((....)))))) | -46 | 64
54 | GGTCCAGGAAACCGAACC (((.(.(....).).))) | -10 | 25.7
55 | GGTCCCCGAAAGGGTACC (((.(((....))).))) | -24.1 | 53.3
56 | GGTCCCGAAAGGGAAACC ((((((....)))..))) | -15.3 | 43.2
57 | GGTCCCGAAAGGGATACC ((((((....)))..))) | -12.9 | 41.4
58 | GGTCCCGAAAGGGCACC ((((((....))).))) | -16.6 | 53.5
59 | GGTCCGTCGAAAGACACC (((..(((....)))))) | -14.1 | 27.5
60 | GGTCCTCGAAAGAGACC (((.(((....)))))) | -31.3 | 48.1
61 | GGTCGAGAAATCGACC ((((((....)))))) | -40 | 66.2
62 | GGTCGAGGAAACCCGACC (((((.(....).))))) | -49.6 | 54.1
63 | GGTCGAGGAAACTCGGCC ((.((((....)))).)) | -53.9 | 59.5
64 | GGTCGCACGAAAGTGACC (((..(((....)))))) | -18.1 | 49.6
65 | GGTCGCGAAAGCGGTACC ((((((....)))..))) | -14.5 | 46.5
66 | GGTCGCGGAAACGTGGCC ((.(.((....)).).)) | -48.9 | 53.5
67 | GGTCGGAAACGACC (((((....))))) | -32.3 | 68
68 | GGTCGGGGAAACCTGACC ((((.((....)).)))) | -37.5 | 57.2
69 | GGTCGTGGAAACACGATC (.(((((....))))).) | -38 | 54

Row | Sequence | folding enthalpy [1] [kcal/mol] | Tm [2] [°C]
70 | GGTCGTGGAAACGTGACC ((((..(....)..)))) | -20.4 | 46.5
71 | GGTCTAACGAAAGTTACC (((..(((....)))))) | -10.2 | 25.5
72 | GGTCTACCGAAAGGTACC (((..(((....)))))) | -11 | 29.1
73 | GGTCTACGAAAGTAACC (((.(((....)))))) | -24 | 34.3
74 | GGTCTAGGAAACTAGATC (.(((((....))))).) | -29.8 | 40.3
75 | GGTCTAGGAAACTAGGCC ((.((((....)))).)) | -46.1 | 51.1
76 | GGTCTAGGAAACTGGACC ((((.((....)).)))) | -41.6 | 51
77 | GGTCTATCGAAAGATACC (((..(((....)))))) | -10.3 | 25.8
78 | GGTCTCCGAAAGGAAACC (((.(((....))).))) | -29.2 | 45.5
79 | GGTCTCCGAAAGGAACC (((.(((....)))))) | -22.4 | 45.2
80 | GGTCTCGAAAGAGATACC ((((((....)))..))) | -15.2 | 38.7
81 | GGTCTCGAAAGAGGTACC ((((((....)))..))) | -19.9 | 35
82 | GGTCTCGAAAGAGTCACC ((((((....)))..))) | -14.6 | 31.3
83 | GGTCTCGGAAACGAGGCC ((.((((....)))).)) | -39.3 | 62.2
84 | GGTCTCTCGAAAGAGACC (((..(((....)))))) | -35.3 | 60.5
85 | GGTCTGCGAAAGCAACC (((.(((....)))))) | -18.8 | 44.6
86 | GGTCTGCGAAAGCACACC (((.(((....))).))) | -20.9 | 42.1
87 | GGTCTGCGAAAGCATACC (((.(((....))).))) | -22.1 | 49.4
88 | GGTCTTCGAAAGAAAACC (((.(((....))).))) | -25.7 | 35.2
89 | GGTCTTGCGAAAGCAACC (((..(((....)))))) | -8.24 | 28.8
90 | GGTCTTGGAAACAAGACC (((((((....))))))) | -45.2 | 64.2
91 | GGTCTTGGAAACGAGACC (((((.(....).))))) | -37.6 | 51.9
